Laboratory results published in ChEMBL document CHEMBL4152337, “Novel indolo-sophoridinic scaffold as Topo I inhibitors: Design, synthesis and biological evaluation as anticancer agents” (Eur J Med Chem, 2018).
Activity calls are given as the source filed them. The calls are words filed in the database; no cut-off is given here.

Assays:
HepG2 [1] = test: Antitumor activity against human HepG2 cells xenografted in BALB/C nude mouse assessed as tumor weight at 40 mg/kg, ip treated twice per week for 25 days (reference value: 0.84 +/- 0.09 g); format: functional
In short: (§1)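 Female BALB/c nude mice, 5–6 weeks old, with subcutaneous flank xenografts of 8 × 10⁶ HepG2 cells. Randomized when tumors reached ~150–200 mm³. Dosed ip twice weekly for 25 days at 40 mg/kg; vehicle was saline with 10% DMSO (n = 6 vehicle, n = 5 per treated group). Caliper measurements every other day, volume = 0.5 × L × W². Tumors excised and weighed at end. Mean ± SD; t-test versus vehicle.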

HepG2 [2] = test: Antitumor activity against human HepG2 cells xenografted in BALB/C nude mouse assessed as tumor growth at 40 mg/kg, ip treated twice per week for 25 days relative to control; format: functional; in short: as §1
Mus musculus = test: Toxicity against BALB/C nude mouse xenografted with human HepG2 cells assessed as body weight loss at 40 mg/kg, ip treated twice per week measured at day 19 post dose; format: organism-based; conditions: in vivo
In short: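 HepG2 subcutaneous xenografts (8 × 10⁶ cells, flank) in female BALB/c nude mice aged 5–6 weeks. At ~150–200 mm³ tumors, ip dosing at 40 mg/kg twice weekly for 25 days; vehicle was saline with 10% DMSO. Body weight tracked every other day from day 1 to day 25. Mean ± SD; t-test versus vehicle.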

[3] = target: T1, DNA topoisomerase 1 (Homo sapiens) (UniProt P11387); test: Inhibition of recombinant human topoisomerase-1-mediated relaxation of supercoiled pBR322 DNA at 500 uM after 30 mins by ethidium bromide staining based assay
T1 sequence (whole entry): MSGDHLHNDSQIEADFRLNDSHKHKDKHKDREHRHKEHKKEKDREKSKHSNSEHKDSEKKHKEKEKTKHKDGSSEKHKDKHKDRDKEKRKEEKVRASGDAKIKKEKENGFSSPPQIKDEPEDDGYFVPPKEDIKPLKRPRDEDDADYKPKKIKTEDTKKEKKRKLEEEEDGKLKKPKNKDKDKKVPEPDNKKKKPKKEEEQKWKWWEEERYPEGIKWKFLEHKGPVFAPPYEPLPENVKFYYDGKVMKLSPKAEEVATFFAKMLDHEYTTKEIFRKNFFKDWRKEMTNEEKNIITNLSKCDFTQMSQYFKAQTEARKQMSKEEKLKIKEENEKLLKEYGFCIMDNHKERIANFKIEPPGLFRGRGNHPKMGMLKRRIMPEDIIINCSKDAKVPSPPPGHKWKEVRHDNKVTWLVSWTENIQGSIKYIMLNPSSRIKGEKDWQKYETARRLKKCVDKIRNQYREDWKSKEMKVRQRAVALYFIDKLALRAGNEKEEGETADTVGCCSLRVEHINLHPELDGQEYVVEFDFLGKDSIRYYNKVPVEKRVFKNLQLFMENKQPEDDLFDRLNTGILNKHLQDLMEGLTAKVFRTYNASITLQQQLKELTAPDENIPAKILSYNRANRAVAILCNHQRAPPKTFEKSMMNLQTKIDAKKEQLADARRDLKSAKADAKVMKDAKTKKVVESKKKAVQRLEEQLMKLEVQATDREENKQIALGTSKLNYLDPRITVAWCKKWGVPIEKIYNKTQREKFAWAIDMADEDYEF
In short: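 Reactions stopped with loading buffer containing 0.5% SDS, bromophenol blue and 15% glycerol. Products run on a horizontal 0.8% agarose gel in 1× TAE at 4 V/cm for 40 min at room temperature. Gel stained with ethidium bromide and imaged.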

HepG2 [4] = test: Cell cycle arrest in human HepG2 cells accumulation at S phase at 2.5 uM after 24 hrs by propidium iodide staining-based flow cytometric analysis (reference value: 45.44%); format: functional
In short: (§2)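 HepG2 seeded at 2 × 10⁵ cells/well in DMEM + 10% FBS. Treated 24 h at 1, 2.5 or 5 µM. Fixed overnight in cold 75% ethanol at 4 °C, RNase-treated 30 min at 37 °C, then propidium iodide-stained 30 min in the dark. Analysed by flow cytometry. Mean ± SD; representative of three independent experiments.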

CNE-2 = test: Cytotoxicity against human CNE2 cells assessed as reduction in cell viability after 48 hrs by MTT assay; format: functional, cell-based; conditions: CNE-2, 48 h
In short: (§3)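 Cells at 3–4 × 10⁴/mL in DMEM + 10% FBS, pre-incubated 24 h in 5% CO₂. Then exposed 48 h to serial dilutions at 1, 5, 10, 20 and 50 µM; final DMSO <0.1%. MTT (5 mg/mL solution) added for 4 h at 37 °C, supernatant removed, formazan dissolved in DMSO, colorimetric read-out.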

HepG2 [5] = test: Cell cycle arrest in human HepG2 cells accumulation at S phase at 5 uM after 24 hrs by propidium iodide staining-based flow cytometric analysis (reference value: 45.44%); format: functional; in short: as §2
HepG2 [6] = test: Antitumor activity against human HepG2 cells xenografted in BALB/C nude mouse assessed as tumor volume at 40 mg/kg, ip treated twice per week for 25 days (reference value: 1185.78 +/- 137.44 mm3); format: functional
HepG2 [7] = test: Cytotoxicity against human HepG2 cells assessed as reduction in cell viability after 48 hrs by MTT assay; format: functional, cell-based; conditions: HepG2, 48 h; in short: as §3
A549 = test: Cytotoxicity against human A549 cells assessed as reduction in cell viability after 48 hrs by MTT assay; format: functional, cell-based; conditions: A549, 48 h; in short: as §3
HepG2 [8] = test: Cell cycle arrest in human HepG2 cells accumulation at S phase at 1 uM after 24 hrs by propidium iodide staining-based flow cytometric analysis (reference value: 45.44%); format: functional; in short: as §2

CCc1c2c(nc3ccc(OC(=O)N4CCC(N5CCCCC5)CC4)cc13)-c1cc3c(c(=O)n1C2)COC(=O)[C@]3(O)CC [IRINOTECAN]
Activity (HepG2 [1]): 0.47 g | T/C (HepG2 [2]): 35.08% | Activity (Mus musculus): Toxic

OCCCC[C@@H]1[C@H]2CCCN3CCC[C@H](CN1Cc1cn(Cc4ccc(Br)cc4)c4ccccc14)[C@@H]23
inhibition [3]: Active | Activity (HepG2 [4]): 60.68% | Activity (HepG2 [1]): 0.61 g | IC50 (CNE-2): 3.5 µM | Activity (HepG2 [5]): 64.17% | T/C (HepG2 [2]): 55.99% | Activity (HepG2 [6]): 737.04 mm3 | IC50 (HepG2 [7]): 3.1 µM | IC50 (A549): 22.1 µM | Activity (HepG2 [8]): 55.77%
